Sampled rows, rich in hits. Any-hit rate of the full collection: about 3%.
hiPSC survival = enhancers of human iPSC single-cell survival | hiPSC single-cell survival, ATPlite luminescence; 100% = ROCK inhibitor wells, 0% = DMSO | AID 602274 | survival enhancement, % at 20 µM | 360,000 tested, 0.044% active; in the data active means survival enhancement above about 18%;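 further: cells exposed to compounds for 16 hours before the ATP read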
MIN6 prolif = inducers of beta-cell replication in MIN6 cells. proliferation, % at 10 µM. 330,000 tested, 0.29% active. MIN6 cells proliferation, ATPlite luminescence, 48 h; cells starved in 0.2% serum; 100% = growth in 10% serum;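 active means compounds whose signal lies at least 3.5 SD above the mean of all wells on their plate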;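 further: 0% = DMSO-treated cells in low-serum medium and 100% = 10% serum control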
UBC13 inh = blocks human UBC13 polyubiquitin chain formation. inhibition, % at 20 µM. P61088. 330,000 tested, 0.47% active. AID 485273. TR-FRET; in the data active means inhibition above about 45%, passing the limit was not always enough
MPTP inh = permeability transition pore inhibition; 360,000 tested, 1.4% active; isolated mouse mitochondria, Ca2+ swelling absorbance, 30 min; inhibition, % at 10 µM; AID 602449;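 active means inhibition of 50% or more, scaled per plate between neutral and stimulator controls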;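 further: 0% = DMSO wells given calcium and 100% = 1 mM EGTA wells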
Apaf1 inhib = human Apaf-1 inhibition; AID 489030; inhibition, % at 20 µM; 330,000 tested, 0.71% active; O14727; reconstituted apoptosome caspase-3 activity, DEVD-Rh110 fluorescence; active means inhibition of at least 40% at 20 µM;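 further: plate controls were DMSO wells for no effect and DEVD-CHO caspase inhibitor wells for full effect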
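Medium: Hepes buffer, pH 7.5 / System: biochemical Apaf-1 apoptosome reconstitution / Measured by: Rh110 fluorescence, excitation 480 nm, emission 540 nm / Times: compound with Apaf-1, dATP, procaspase-3 30 min, then 50 min reaction, room temperature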
Granule exo inh = lytic granule exocytosis inhibition | TALL-104 LAMP-1 surface exposure, flow cytometry; cells stimulated with thapsigargin and PMA | inhibition, % at 10 µM | 360,000 tested, 0.66% active;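 active means inhibition above about 55%, limit read from the data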
MPTP counter = membrane potential counter-screen of mitochondrial pore inhibitors; shares compounds with MPTP inh; isolated mitochondria, Rhodamine 123 fluorescence; inhibition, % at 10 µM; AID 624504; 5,000 tested, 78% active; in the data active means inhibition above about 22%;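 further: 0% = DMSO vehicle and 100% = positive control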
MPTP abs DR = dose response confirmation of mitochondrial permeability transition pore inhibitors; isolated mitochondria swelling, absorbance; IC50, µM; 780 tested, 58% active; shares compounds with MPTP inh; in the data active means IC50 below about 20 µM
MPTP counter DR = counter-screen for mitochondrial permeability transition pore inhibitors, dose response | shares compounds with MPTP inh | 780 tested, 49% active | IC50, µM | isolated mitochondria counterscreen, fluorescence read-out; in the data active means IC50 below about 80 µM
Active calls of the source: *; i = inactive; ? = inconclusive; / = no result shown.

SMILES	hiPSC survival	MIN6 prolif	UBC13 inh	MPTP inh	Apaf1 inhib	Granule exo inh	MPTP counter	others
O=c1oc2ccccc2cc1-c1nc2c(s1)CCc1ccccc1-2	0	-4	32	2	10	-3	/
COC(=O)Cn1c(CN2CCC(Cc3ccccc3)CC2)nc2c1c(=O)n(C)c(=O)n2C	2	-2	-11	56*	6	1	103*
O=C(CN1N=C(c2ccccc2)CCC1=O)NCc1ccccc1	0	-2	-8	-1	-7	-1	/
CCCC(=O)N(CCN1CCOCC1)c1nc2c(C)ccc(C)c2s1	0	4	40	2	16	3	/
O=C(CN1CCN(Cc2ccc(Cl)cc2)C1=O)NCCCN1CCN(c2ccc(F)cc2)CC1	-2	-4	14	69*	2	4	16	MPTP abs DR=11*;MPTP counter DR=12*
CN(CCCCCCCCCCN(C)C(=O)Oc1cccc([N+](C)(C)C)c1)C(=O)Oc1cccc([N+](C)(C)C)c1	3	-6	15	0	32	-1	/
Cc1cccc(-n2c(C)cc(/C=C3/C(=N)N4C(c5ccccc5)=CSC4=NC3=O)c2C)c1	-2	-5	-6	-1	1	-11	/
N#Cc1ccsc1NC(=O)c1cccc([N+](=O)[O-])c1	-1	-3	-1	31	-10	19	/
N#C/C(=C\c1ccc(Sc2nc3ccccc3[nH]2)o1)c1ccccc1	-2	-4	-10	93*	7	5	84*
CCOC(=O)c1c(/N=C/c2ccc(C)cc2O)sc2c1CCN(C)C2	0	-2	3	3	1	12	/
Cc1cccc2c1NC(=O)C21OCC(CO)([N+](=O)[O-])CO1 (stereo not drawn)	1	6	2	-1	5	0	/
O=C(CCc1ccccc1)NC(NC(=S)Nc1cccc(Cl)c1)C(Cl)(Cl)Cl (stereo not drawn)	-3	-3	-8	94*	5	-2	78*
CC1CCc2c(sc3nc(C4CC4)nc(N4CCN(C(=O)c5ccco5)CC4)c23)C1 (stereo not drawn)	3	-3	3	64*	27	2	68*
Cc1cccc(NCCC(=O)c2ccc(Br)cc2)c1	5	-5	-2	5	14	16	/
Cc1ccc(OCC(=O)N2CCN(c3nnc(-c4ccc(C)cc4)c4ccccc34)CC2)cc1	0	-6	-4	84*	22	2	22*
CCN1CCN(C(=O)c2cc(COc3ccc(C(C)=O)cc3OC)on2)CC1	0	4	0	-3	-7	?	/
CC(C)(C)NC(=O)CSc1nc2ccc(NC(=O)CSc3nnc(N)s3)cc2s1	0	0	3	67*	-7	-3	25*
CC(C#N)(CCc1ccccn1)CCc1ccccn1	4	/	/	-1	/	1	/
Cn1c(=O)n(C)c2cc([N+](=O)[O-])c(N3CCN(S(=O)(=O)c4ccc(C(C)(C)C)cc4)CC3)cc21	1	-4	-15	54*	6	2	71*
O=C(Nc1ccc(Br)c(C(F)(F)F)c1)c1ccccc1	1	0	10	100*	10	8	89*
O=C(COC(=O)/C=C/c1ccc(C(F)(F)F)cc1)NC(=O)NCc1ccco1	0	-2	-13	10	12	-4	/
Fc1ccc(NC(=S)Nc2cccc3ccccc23)cc1F	1	-6	-32	81*	81*	3	98*
Cc1ccc(CN(Cc2cc3cccc(C)c3[nH]c2=O)C(=S)NCCCN(C)C)cc1	-1	-6	6	65*	3	17	-13	MPTP abs DR=12*;MPTP counter DR=>80
COc1ccc(/C=N/NC(=O)c2nn(-c3ccc(C)c(C)c3)c(=O)c3ccccc23)cc1	2	-1	-28	4	14	5	/
Cc1ccc2c(c1)nnn2C1CCN(S(=O)(=O)c2cccc(S(=O)(=O)N(C)C)c2)CC1	0	-5	5	88*	9	8	87*
SMILES	hiPSC survival	MIN6 prolif	UBC13 inh	MPTP inh	Apaf1 inhib	Granule exo inh	MPTP counter	others
Cc1ccc(NC(=O)c2ccccc2NS(=O)(=O)c2ccc(F)cc2)cc1S(=O)(=O)N1CCCCC1	1	-3	-7	95*	22	8	84*
O=C(N/N=C/c1cn(-c2cccs2)nc1-c1ccccc1)c1ccccc1O	-1	0	-16	99*	15	32	32*
COc1ccc(-c2c(C)nc3c(-c4ccccn4)cnn3c2N)cc1	-1	/	/	1	/	-16	/
CCC1=NN(C(=O)c2cccc(Br)c2)C(O)(c2ccc(Br)cc2)C1 (stereo not drawn)	0	-6	-16	84*	-2	4	89*
O=[N+]([O-])c1ccc(-c2ccc(S(=O)(=O)NCCN3CCCC3)cc2)cc1	0	-4	15	31	15	0	/
CCn1c(C)nc([N+](=O)[O-])c1Sc1ccc(F)cc1	-2	0	2	77*	0	3	-1	MPTP abs DR=>100;MPTP counter DR=>80
O=C(C[C@H]1C[C@H](C(=O)N2CCCCC2)[C@@]2(CCc3ccccc3)c3[nH]c4ccc(Cl)cc4c3CCN2C1=O)NCCC1=CCCCC1	-3	/	/	2	6	20	/
CC1=CC(C)(C)n2c(O)c(N=NC(N)=S)c3c(C)c(C)cc1c32	0	-5	35	1	-19	-3	/
Cc1c(C(=O)N2CCCCC2)oc2ccc(S(=O)(=O)N3CC(C)CC(C)C3)cc12 (stereo not drawn)	-5	-4	-11	83*	34	-5	44*
CC(C)c1cccc(-c2csc(C(C)(O)c3ccncc3)n2)c1 (stereo not drawn)	-2	/	/	95*	/	?	89*
C=Cc1ccc(Cn2nc(-c3ccc(C)cc3)ccc2=O)cc1	0	-4	-3	69*	21	-10	79*
Cc1ccccc1C(=O)NC(=S)NCC(=O)c1ccccc1	6	0	6	1	3	0	/
Cc1ccc(NC(=O)c2ccc(NCCc3ccccc3)c([N+](=O)[O-])c2)cc1F	0	0	-17	34	-10	1	/
S=C(NCCc1ccccc1)Nc1ccc(Cl)cc1	-2	-5	-2	100*	7	-3	90*
COc1ccc(/C=C(\C#N)C(=O)N=CN(C)C)cc1	0	-2	-29	0	-4	1	/

Bioassay records as filed in PubChem BioAssay.
